# Laboratory results: PubChem BioAssay
# Active and inactive are the calls of the source.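 The calls were made as follows, unless noted: active = NADPH fluorescence slope more negative than the mean of all samples by about 3 SD, 99.7% confidence; inactive = the rest.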
# What was measured:
# [1] = inhibitors of TNFa-induced NFkB p65 translocation, primary screen, imaging, HUVEC, MLSMR starter and 10KST1 sets (AID 438;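 active = inhibition above 20% together with a positive visual image hit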;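 also: compound added about 3h40 before a 20 min TNFalpha stimulation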;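 as to inhibition: signal is the nuclear over cytoplasmic p65 intensity ratio per well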); details: HUVEC TNFa-induced p65 nuclear translocation; cell count: measured here: nuclei count (cytotoxicity indicator), at 2.08 µM; inhibition: at 2 µM, stronger effect = higher value, 0% TNFa-plus-vehicle, 100% no-TNFa wells
# [2] = reduction of polyQ htt aggregates in cells – imaging, exon1htt(103Q)mCFP cells, high-content imaging, primary screen (AID 483;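 active = visual image review flags a hit and inhibition of aggregation exceeds 20%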;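 also: compound exposure lasted 3 days before fixation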;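 as to nuclei count: percent of the per-plate median nuclei count of sample wells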); details: exon1htt(103Q)mCFP cell line, aggregate imaging, at 2 µM; inhibition of aggregation: stronger effect = higher value; nuclei count: measured here: cell count, toxicity
# [3] = endothelial E-selectin expression blockers – imaging, HUVEC, immunofluorescence, MLSMR starter and 10KST1 sets, primary screen (AID 487;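 active = visually confirmed hit in the image check and inhibition above 20%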;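 as to inhibition: signal is fraction of cell area covered by stained E-selectin grains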;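 as to nuclei count: 100% = median nuclei count of all wells on the same plate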); details: HUVEC TNFalpha-induced E-selectin immunofluorescence imaging, at 2 µM; inhibition: stronger effect = higher value; nuclei count: measured here: cell number, toxicity
# [4] = target: Voltage-gated potassium channel subunit beta-2 (Rattus norvegicus) (UniProt P62483); test: inhibitors of rat Kvbeta2 reductase activity – biochemical, NADPH fluorescence, primary screen (AID 622;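 active = fluorescence slope higher than the sample average by over 3 SD, cut at about -0.22 in these data, passing the limit was not always enough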;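 also: slope of raw intensity against log time taken from 70 to 1610 s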); details: recombinant KvBeta, 4-cyanobenzaldehyde reduction, at 10 µM, stronger effect = higher value
# Sequence of Voltage-gated potassium channel subunit beta-2 (Rattus norvegicus) (P62483 whole entry, looked up): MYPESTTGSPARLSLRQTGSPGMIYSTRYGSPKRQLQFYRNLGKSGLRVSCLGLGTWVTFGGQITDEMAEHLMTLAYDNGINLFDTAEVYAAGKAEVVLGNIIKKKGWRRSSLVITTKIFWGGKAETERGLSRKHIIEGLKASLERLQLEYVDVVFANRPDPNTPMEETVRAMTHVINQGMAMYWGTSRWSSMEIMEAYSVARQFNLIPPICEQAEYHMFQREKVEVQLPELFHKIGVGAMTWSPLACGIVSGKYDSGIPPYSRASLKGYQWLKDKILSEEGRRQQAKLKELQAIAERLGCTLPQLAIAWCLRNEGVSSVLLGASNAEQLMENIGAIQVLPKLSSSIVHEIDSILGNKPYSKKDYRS
# [5] = target: Voltage-gated potassium channel subunit beta-2 (Rattus norvegicus) (UniProt P62483); test: enhancers of rat Kvbeta2 NADPH turnover – biochemical, NADPH fluorescence, primary screen (AID 623); details: Recombinant KvBeta, NADPH fluorescence decrease slope, 10 min; at 10 µM; stronger effect = lower value;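 also: fluorescence intensity change per second fitted from 20 to 320 s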
# [6] = target: Alpha-2C adrenergic receptor (Homo sapiens) (UniProt P18825); test: compounds altering alpha2C-coupled GIRK flux – cell-based, HEK293 alpha2C/GIRK1/2, thallium flux, primary screen (AID 624;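 active = fluorescence slope after compound addition differing from the mean of all screened samples at 99.7% confidence, in either direction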;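 also: slope of fluorescence ratio to pre-addition baseline per second over 15 to 24 s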); details: thallium flux BTC fluorescence, at 10 µM, actives lie on both sides
# Sequence of Alpha-2C adrenergic receptor (Homo sapiens) (P18825 whole entry, looked up): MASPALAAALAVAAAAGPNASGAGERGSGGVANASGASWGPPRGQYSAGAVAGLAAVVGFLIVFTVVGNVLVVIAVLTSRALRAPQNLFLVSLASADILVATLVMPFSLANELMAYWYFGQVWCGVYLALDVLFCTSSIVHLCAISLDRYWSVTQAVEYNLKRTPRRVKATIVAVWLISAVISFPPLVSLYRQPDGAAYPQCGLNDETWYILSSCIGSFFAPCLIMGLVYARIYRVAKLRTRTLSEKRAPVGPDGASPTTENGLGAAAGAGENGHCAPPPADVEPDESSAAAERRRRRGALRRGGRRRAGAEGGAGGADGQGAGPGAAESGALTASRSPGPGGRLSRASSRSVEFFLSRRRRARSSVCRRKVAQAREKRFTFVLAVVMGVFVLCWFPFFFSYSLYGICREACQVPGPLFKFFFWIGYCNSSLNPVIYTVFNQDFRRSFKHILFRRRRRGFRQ
# [7] = inhibitors of larval lipid processing in zebrafish, primary screen, whole organism, PED6 fluorescence, gall bladder and intestine (AID 686;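 active = a full or partial loss of lipid-probe fluorescence in the fish gall bladder, intestine or both, judged by eye; inactive = no fluorescence loss, or compound toxic to the fish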;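 also: larvae 5 to 7 days old with five fish per well; signal comes from phospholipase A2 cleavage of quenched PED6 carried via bile; overnight exposure to compound and PED6 before scoring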); details: Zebrafish larvae PED6 lipid processing, fluorescence scoring; screened at 20 µM (by protocol)
# Procedure, shortened: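 system = live zebrafish larvae aged 5-7 days, whole organism | probe or stimulus = ingested quenched lipid PED6 at 100 nM | doses = 20 µM single dose | timing = overnight exposure | detection = fluorescence microscopy with visual scoring of gall bladder and intestine | read-out = visual per-well fluorescence inhibition score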
# [8] = blockers of RIG-like receptor reporter activation – cell-based, Sendai virus stimulus, luciferase, 10K MLSCN set, TLR/RLR signaling modifier project, primary screen (AID 602276;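 active = inhibition at or above 50% at 10 µM; inactive = inhibition below 50%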;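 also: firefly luciferase from ISG56 promoter only with Renilla not read in this screen; 0% = Sendai virus plus DMSO and 100% = medium plus DMSO without virus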); details: HEK293 RL24 IRF3 luciferase reporter, at 10 µM, stronger effect = higher value
# [9] = TLR3 IRF3 reporter activation blockers – cell-based, poly I:C stimulus, luciferase, 10K MLSCN set, primary screen (AID 602277;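 active = inhibition of the reporter signal at or above 50%; inactive = inhibition below 50%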); details: HEK293-TLR3 RL24 IRF3 luciferase reporter, at 10 µM, stronger effect = higher value
SMILES,cell count [1],inhibition [1],inhibition of aggregation [2],nuclei count [2] [%],inhibition [3],nuclei count [3] [%],fluorescence slope [4],NADPH fluorescence slope [5],slope [6],outcome [7],inhibition [8],inhibition [9]
O=C(NCC1CCCO1)c1cc(-c2ccncc2)nc2ccc(S(=O)(=O)N3CCOCC3)cc12 (configuration not stated),878,2.1% (inactive),-9.7% (inactive),106,-91% (inactive),129,-0.387 (inactive),-9.2e-05 (inactive),0.00498 (inactive),inactive,10.6% (inactive),10.8% (inactive)
COc1ccccc1OCc1nc2ccccc2[nH]1,391,1.3% (inactive),19.9% (inactive),101,29.8% (inactive),86.3,-0.444 (inactive),-7e-05 (inactive),0.0055 (inactive),inactive,-14.3% (inactive),-80.7% (inactive)
CC1Oc2ccccc2N(Cc2ccccc2Cl)C1=O (configuration not stated),630,15.4% (inactive),-11.1% (inactive),59.5,-90.8% (inactive),106,-0.475 (inactive),-5.9e-05 (inactive),0.00421 (inactive),inactive,-20.2% (inactive),-52.6% (inactive)
COc1ccc(S(=O)(=O)N2CCN(S(=O)(=O)c3ccc4c(c3)OCCO4)CC2)cc1C,377,4% (inactive),-8.3% (inactive),114,15.9% (inactive),85,-0.223 (inactive),-5.5e-05 (inactive),0.00641 (inactive),inactive,16.8% (inactive),26.6% (inactive)
C#CCSc1nc(-c2cccs2)ccc1C#N,340,-1% (inactive),-15% (inactive),92.8,-85.2% (inactive),112,-0.5 (inactive),5.7e-06 (inactive),0.00646 (inactive),inactive,-10.7% (inactive),5.18% (inactive)
CC1CC(C)CN(c2nc3c(c(=O)[nH]c(=O)n3C)n2CCCSc2nc3ccccc3s2)C1 (configuration not stated),383,-4.3% (inactive),33.6% (inactive),97.2,-83.6% (inactive),107,-0.445 (inactive),-5e-05 (inactive),0.00577 (inactive),inactive,10.4% (inactive),11.5% (inactive)
C1=C(CCNc2ncnc3c2cnn3-c2ccccc2)CCCC1,355,2.8% (inactive),17.1% (inactive),91.5,-22.4% (inactive),124,-0.375 (inactive),-6.3e-05 (inactive),0.00514 (inactive),inactive,-36.5% (inactive),-142% (inactive)
Cc1cc(C)cc(N2C(=O)C3C4C=CC(C4)C3C2=O)c1 (configuration not stated),643,-4.8% (inactive),-4.9% (inactive),98.2,28% (inactive),99.1,-0.451 (inactive),-4.1e-05 (inactive),0.00599 (inactive),inactive,13.3% (inactive),14.4% (inactive)
CC(C)(C)NC(=O)CN(Cc1cccs1)C(=O)c1csnn1,570,12.9% (inactive),34.6% (active),85,20.6% (inactive),89.9,-0.431 (inactive),-4.2e-05 (inactive),0.00455 (inactive),inactive,11.9% (inactive),16.1% (inactive)
CC(=O)Nc1c(O)[nH]c2ccccc12,566,-25.9% (inactive),-9.8% (inactive),98.9,-5.9% (inactive),102,-0.414 (inactive),-5.4e-05 (inactive),0.00575 (inactive),inactive,10.4% (inactive),16.8% (inactive)
CCC(CCC(=O)Nc1cccc(C(=O)O)c1)C(=O)O (configuration not stated),506,8.8% (inactive),10.2% (inactive),86.5,49.6% (inactive),74.2,-0.448 (inactive),-2.4e-05 (inactive),0.00563 (inactive),inactive,4.27% (inactive),-4.76% (inactive)
COc1ccc(-n2ncc3c(NCc4cccs4)ncnc32)cc1,424,3.9% (inactive),-20.1% (inactive),98.4,-94.5% (inactive),106,-0.36 (inactive),-2e-06 (inactive),0.00593 (inactive),inactive,-24.5% (inactive),-70.4% (inactive)
COc1cc2c(cc1OC)C(/C(C#N)=N\O)=NC(C)(C)C2,635,-39.6% (inactive),2.8% (inactive),107,33% (inactive),96.2,-0.432 (inactive),-2e-05 (inactive),0.0058 (inactive),inactive,13.5% (inactive),13.6% (inactive)
O=C(c1ccc(S(=O)(=O)N2CCC(c3nc4ccccc4s3)CC2)cc1)N1CCOCC1,689,-2.9% (inactive),-25% (inactive),109,-80.2% (inactive),116,-0.392 (inactive),-9.6e-07 (inactive),0.00693 (inactive),inactive,-8.58% (inactive),3.6% (inactive)
CCN(C(=O)c1cccs1)c1nnc(-c2ccncc2)s1,737,-7.1% (inactive),-14.4% (inactive),104,-80% (inactive),115,-0.374 (inactive),-7.1e-05 (inactive),0.00498 (inactive),inactive,-7.04% (inactive),-41.1% (inactive)
CC(C)C(CO)NC(=O)CC(=O)NC(CO)C(C)C (configuration not stated),627,-5.6% (inactive),4.9% (inactive),82.3,48.7% (inactive),35.5,-0.392 (inactive),-5.1e-05 (inactive),0.00488 (inactive),inactive,9.94% (inactive),12.2% (inactive)
CCOc1nc(NCCC2=CCCCC2)nc(N2CCOCC2)n1,450,2.7% (inactive),6.3% (inactive),84,-23.8% (inactive),96.5,-0.364 (inactive),-5.8e-05 (inactive),0.00441 (inactive),inactive,10.2% (inactive),5.8% (inactive)
COCCNC(=S)c1ccc(OC)cc1,318,4.7% (inactive),1.2% (inactive),121,-41.9% (inactive),123,-0.362 (inactive),-7.4e-05 (inactive),0.00489 (inactive),inactive,4.72% (inactive),4.95% (inactive)
O=C(O)CCc1ccc(-c2ccc(F)cc2)n1CCC(=O)O,422,1.8% (inactive),-12.9% (inactive),118,-140% (inactive),120,-0.427 (inactive),-5.7e-05 (inactive),0.00497 (inactive),inactive; toxic,15.3% (inactive),19.9% (inactive)
CC1Oc2ccccc2N(CC(=O)NCc2cccs2)C1=O (configuration not stated),787,1.6% (inactive),2.2% (inactive),91.4,-146% (inactive),120,-0.448 (inactive),-6e-05 (inactive),0.00433 (inactive),active; weak signal in gallbladder only,-0.51% (inactive),-12.6% (inactive)
O=C(O)CCC(=O)NC1CCCCC1NC(=O)CCC(=O)O (configuration not stated),488,4% (inactive),-8.6% (inactive),104,-189% (inactive),129,-0.394 (inactive),-6.2e-05 (inactive),0.00623 (inactive),inactive,5.12% (inactive),3.98% (inactive)
c1ccc(-c2cc(CSc3nc4ccccc4[nH]3)on2)cc1,416,5.3% (inactive),-43% (inactive),99.4,-68.7% (inactive),116,-0.376 (inactive),-8.1e-05 (inactive),0.00533 (inactive),inactive,-0.361% (inactive),-25% (inactive)
CC12CCC(C(=O)N3CCN(C(=O)C45CCC(C)(C(=O)O4)C5(C)C)CC3)(OC1=O)C2(C)C,575,-8.7% (inactive),-6.1% (inactive),108,-42.4% (inactive),140,-0.391 (inactive),-7.7e-05 (inactive),0.00544 (inactive),inactive,-54.1% (inactive),99.3% (active)
Cc1ccc(C)c(CSc2nnc(CCN)o2)c1,431,-14.5% (inactive),2.5% (inactive),65.3,-41.1% (inactive),103,-0.462 (inactive),-9.3e-06 (inactive),0.00535 (inactive),inactive,6.22% (inactive),10.2% (inactive)
COc1ccc(N2CCN(C(=O)CSc3ccccc3)CC2)cc1,393,-11.8% (inactive),1.5% (inactive),105,-18.6% (inactive),108,-0.401 (inactive),-5.3e-05 (inactive),0.00515 (inactive),inactive,-14.2% (inactive),-34.1% (inactive)
CCOC(=O)CC(=O)CSc1nc(-c2cccnc2)ccc1C#N,908,11.4% (inactive),-23.5% (inactive),87.2,-90.5% (inactive),128,-0.0463 (active),-1.8e-05 (inactive),0.013 (active),inactive,-15.8% (inactive),-33.1% (inactive)
